Results: ChEMBL document CHEMBL4308880, “Novel monoamine oxidase inhibitors based on the privileged 2-imidazoline molecular framework” (Bioorg Med Chem Lett, 2019)

biological target: T1, Amine oxidase [flavin-containing] B (Homo sapiens, UniProt P27338); test: Inhibition of recombinant human MAO-B expressed in insect cell microsomes assessed as residual activity using kynuramine as substrate at 4 times IC50 concentration preincubated for 15 mins measured after 20 mins by fluorescence spectroscopy relative to control
T1 sequence (P27338 whole entry): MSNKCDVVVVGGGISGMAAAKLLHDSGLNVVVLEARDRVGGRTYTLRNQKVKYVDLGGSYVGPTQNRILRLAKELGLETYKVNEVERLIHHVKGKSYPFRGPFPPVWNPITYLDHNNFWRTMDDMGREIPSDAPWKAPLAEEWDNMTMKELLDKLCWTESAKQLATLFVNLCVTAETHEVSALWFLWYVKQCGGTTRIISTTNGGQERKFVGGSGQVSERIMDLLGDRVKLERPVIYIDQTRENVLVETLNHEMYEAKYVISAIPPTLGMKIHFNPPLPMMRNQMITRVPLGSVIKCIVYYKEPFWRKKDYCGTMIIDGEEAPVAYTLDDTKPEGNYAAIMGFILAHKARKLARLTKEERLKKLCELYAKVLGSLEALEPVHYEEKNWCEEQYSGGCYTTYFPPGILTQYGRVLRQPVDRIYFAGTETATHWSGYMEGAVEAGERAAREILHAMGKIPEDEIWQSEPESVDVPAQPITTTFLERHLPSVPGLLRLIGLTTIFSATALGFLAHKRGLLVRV
Summary of the method: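 Enzyme mixed with inhibitor at 4 × IC50 and incubated 15 min, with no dialysis. Residual activity read with kynuramine by 4-hydroxyquinoline fluorescence and expressed against the dialyzed no-inhibitor control.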

SMILES	Activity [%]
Cc1ccc(-c2nc(-c3ccc(C4=NCCN4)cc3)no2)cc1	36

species: Homo sapiens; test: Selectivity index, ratio of IC50 for recombinant human MAOA expressed in insect cell microsomes to IC50 for recombinant human MAOB expressed in insect cell microsomes

SMILES	Ratio IC50
Clc1cccc(-c2noc(-c3ccc(C4=NCCN4)cc3)n2)c1	85
CC(C)c1noc(-c2ccc(C3=NCCN3)cc2)n1	97
c1ccc(OCc2noc(-c3ccc(C4=NCCN4)cc3)n2)cc1	> 10
c1ccc(-c2ccc(-c3noc(-c4ccc(C5=NCCN5)cc4)n3)cc2)cc1	> 2.1
c1ccc(-n2cc(C3=NCCN3)c(-c3cccs3)n2)cc1	> 5.4
Cc1nn(Cc2nc(-c3cccc(C4=NCCN4)c3)no2)c(=O)c2ccccc12	2.6
Clc1ccccc1-c1noc(-c2ccc(C3=NCCN3)cc2)n1	570
N#Cc1cccc(C2=NCCN2)c1	78
O=c1c2ccccc2cnn1Cc1noc(-c2ccc(C3=NCCN3)cc2)n1	> 79
Cc1nc(-c2ccc(C3=NCCN3)cc2)no1	1
c1cc(-c2noc(C3CC3)n2)ccc1C1=NCCN1	1.7
CC(C)(C)c1ccc(-c2noc(-c3ccc(C4=NCCN4)cc3)n2)cc1	1.8
c1ccc(Oc2ccc(-c3noc(-c4ccc(C5=NCCN5)cc4)n3)cc2)cc1	2
c1cc(C2=NCCN2)cc(-c2noc(-c3cccs3)n2)c1	83
c1csc(-c2noc(-c3ccc(C4=NCCN4)cc3)n2)c1	1.7
c1ncn(Cc2ccc(-c3noc(-c4ccc(C5=NCCN5)cc4)n3)cc2)n1	2.7
Clc1ccc(-c2noc(-c3ccc(C4=NCCN4)cc3)n2)cc1Cl	92
O=c1ccc(-c2ccccc2)nn1Cc1noc(-c2ccc(C3=NCCN3)cc2)n1	> 164
Cc1ccc(-c2noc(-c3ccc(C4=NCC(C)N4)cc3)n2)s1 (centres undefined)	82
N#Cc1ccc(C2=NCCN2c2ccc(C(F)(F)F)cn2)cc1	> 2.4
COc1ccc(-c2noc(-c3ccc(C4=NCCN4)cc3)n2)cc1OC	> 132
Cc1ccc(-c2nc(-c3ccc(C4=NCCN4)cc3)no2)cc1	32
FC(F)(F)c1cnc2c(c1)Oc1ccccc1C1=NCCN12	< 0.32
Cc1ccc(Cc2noc(-c3ccc(C4=NCCN4)cc3)n2)cc1	15
Clc1cccc(-c2nc(-c3cccc(C4=NCCN4)c3)no2)c1	46
Cn1ccnc1SCc1ccc(-c2noc(-c3ccc(C4=NCCN4)cc3)n2)cc1	5.4
N#Cc1ccc(C2=NCCN2c2cnccn2)cc1	> 5.8
COc1cccc(-c2noc(-c3ccc(C4=NCCN4)cc3)n2)c1	55
CC1CN=C(c2ccc(-c3noc(-c4ccc(Cl)c(Cl)c4)n3)cc2)N1 (centres undefined)	91

biological target: T1, Amine oxidase [flavin-containing] B; test: Competitive inhibition of human MAOB expressed in insect cell microsomes using varying levels of kynuramine as substrate measured after 20 mins by Lineweaver-burk plot analysis
Summary of the method: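 Activity recorded at 8 kynuramine concentrations (15–250 µM). Runs done without inhibitor and with five inhibitor levels (¼, ½, ¾, 1 and 1¼ × IC50). Mode of inhibition assigned from Lineweaver-Burk plots.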

SMILES	Ki [µM]
Cc1ccc(-c2nc(-c3ccc(C4=NCCN4)cc3)no2)cc1	0.038

biological target: T2, Amine oxidase [flavin-containing] A (Homo sapiens, UniProt P21397); test: Competitive inhibition of human MAOA using p-trifluoromethyl benzylamine as substrate preincubated with substrate for 5 mins followed by enzyme addition by fluorimetric horseradish peroxidase-Amplex Red-coupled assay
T2 sequence (P21397 whole entry): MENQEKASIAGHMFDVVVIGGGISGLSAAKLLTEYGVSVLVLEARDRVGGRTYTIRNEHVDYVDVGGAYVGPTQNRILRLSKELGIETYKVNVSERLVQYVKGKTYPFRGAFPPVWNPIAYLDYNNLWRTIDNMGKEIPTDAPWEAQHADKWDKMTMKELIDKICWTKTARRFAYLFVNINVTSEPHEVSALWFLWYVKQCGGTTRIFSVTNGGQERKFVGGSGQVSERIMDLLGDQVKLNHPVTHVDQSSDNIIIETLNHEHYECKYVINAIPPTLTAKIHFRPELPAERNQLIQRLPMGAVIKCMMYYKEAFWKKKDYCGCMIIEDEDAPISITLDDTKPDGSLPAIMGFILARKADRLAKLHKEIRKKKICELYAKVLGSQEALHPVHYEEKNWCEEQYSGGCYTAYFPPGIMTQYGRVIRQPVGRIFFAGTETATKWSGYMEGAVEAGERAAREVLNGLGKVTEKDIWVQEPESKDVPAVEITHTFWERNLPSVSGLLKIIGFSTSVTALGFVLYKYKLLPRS

SMILES	Ki [µM]
c1ccc2oc(C3=NCCN3)cc2c1	17

biological target: T1, Amine oxidase [flavin-containing] B; test: Inhibition of recombinant human MAOB expressed in insect cell microsomes using kynuramine as substrate preincubated with substrate for 30 mins followed by enzyme addition and measured after 20 mins by fluorescence spectrophotometry
Summary of the method: (§1)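 Recombinant human enzyme; kynuramine as substrate for both isoforms. 4-Hydroxyquinoline product read by fluorescence spectrophotometry after alkalization. Rates measured without and with inhibitor at 0.0003–100 µM. IC50 estimated from sigmoidal plots of rate versus log inhibitor concentration. Reported as mean ± standard deviation of triplicate experiments.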

SMILES	IC50 [µM]
Clc1cccc(-c2noc(-c3ccc(C4=NCCN4)cc3)n2)c1	0.064
CC(C)c1noc(-c2ccc(C3=NCCN3)cc2)n1	0.23
c1ccc(OCc2noc(-c3ccc(C4=NCCN4)cc3)n2)cc1	9.98
c1ccc(-c2ccc(-c3noc(-c4ccc(C5=NCCN5)cc4)n3)cc2)cc1	47.6
c1ccc(-n2cc(C3=NCCN3)c(-c3cccs3)n2)cc1	18.4
Cc1nn(Cc2nc(-c3cccc(C4=NCCN4)c3)no2)c(=O)c2ccccc12	23.9
Clc1ccccc1-c1noc(-c2ccc(C3=NCCN3)cc2)n1	0.03
N#Cc1cccc(C2=NCCN2)c1	1.87
O=c1c2ccccc2cnn1Cc1noc(-c2ccc(C3=NCCN3)cc2)n1	1.26
Cc1nc(-c2ccc(C3=NCCN3)cc2)no1	39.7
CCOc1ccc(-c2n[nH]cc2C2=NCCN2)cc1	> 100
c1cc(-c2noc(C3CC3)n2)ccc1C1=NCCN1	4.28
CC(C)(C)c1ccc(-c2noc(-c3ccc(C4=NCCN4)cc3)n2)cc1	0.411
c1ccc(Oc2ccc(-c3noc(-c4ccc(C5=NCCN5)cc4)n3)cc2)cc1	1.37
COc1ccc(C2=NCCN2)cc1Cn1ccnc1C	> 100
c1cc(C2=NCCN2)cc(-c2noc(-c3cccs3)n2)c1	1.06
c1csc(-c2noc(-c3ccc(C4=NCCN4)cc3)n2)c1	0.89

SMILES	IC50 [µM]
c1ncn(Cc2ccc(-c3noc(-c4ccc(C5=NCCN5)cc4)n3)cc2)n1	9.02
Clc1ccc(-c2noc(-c3ccc(C4=NCCN4)cc3)n2)cc1Cl	0.012
Cn1ncc2c(c1=O)Oc1ccccc1C1=NCCN12	> 100
O=c1ccc(-c2ccccc2)nn1Cc1noc(-c2ccc(C3=NCCN3)cc2)n1	0.608
Cc1ccc(-c2noc(-c3ccc(C4=NCC(C)N4)cc3)n2)s1 (centres undefined)	0.3
N#Cc1ccc(C2=NCCN2c2ccc(C(F)(F)F)cn2)cc1	41.8
COc1ccc(-c2noc(-c3ccc(C4=NCCN4)cc3)n2)cc1OC	0.756
Cc1ccc(-c2nc(-c3ccc(C4=NCCN4)cc3)no2)cc1	0.071
FC(F)(F)c1cnc2c(c1)Oc1ccccc1C1=NCCN12	> 100
Cc1ccc(Cc2noc(-c3ccc(C4=NCCN4)cc3)n2)cc1	3.64
Clc1cccc(-c2nc(-c3cccc(C4=NCCN4)c3)no2)c1	0.03
Cn1ccnc1SCc1ccc(-c2noc(-c3ccc(C4=NCCN4)cc3)n2)cc1	2.28
c1ccc2c(c1)Oc1nccnc1N1CCN=C21	> 100
N#Cc1ccc(C2=NCCN2c2cnccn2)cc1	17.2
COc1cccc(-c2noc(-c3ccc(C4=NCCN4)cc3)n2)c1	0.216
CC1CN=C(c2ccc(-c3noc(-c4ccc(Cl)c(Cl)c4)n3)cc2)N1 (centres undefined)	0.16

biological target: T1, Amine oxidase [flavin-containing] B; test: Reversible inhibition of recombinant human MAO-B expressed in insect cell microsomes assessed as residual activity using kynuramine as substrate at 4 times IC50 concentration preincubated for 15 mins with subsequent dialysis for 24 hrs followed by substrate addition measured after 20 mins by fluorescence spectroscopy relative to control
Summary of the method: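 Enzyme preincubated 15 min with inhibitor at 4 × IC50, then dialyzed 24 h. Samples then diluted twofold to 2 × IC50. Kynuramine added and reactions run 20 min. 4-Hydroxyquinoline quantified by fluorescence spectrophotometry. Controls: dialysis with no inhibitor (set as 100%) and dialysis with the irreversible inhibitor (R)-deprenyl.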

SMILES	Activity [%]
Cc1ccc(-c2nc(-c3ccc(C4=NCCN4)cc3)no2)cc1	66

biological target: T2, Amine oxidase [flavin-containing] A; test: Inhibition of recombinant human MAOA expressed in insect cell microsomes using kynuramine as substrate preincubated with substrate for 30 mins followed by enzyme addition and measured after 20 mins by fluorescence spectrophotometry; summary of the method: as §1

SMILES	IC50 [µM]
Clc1cccc(-c2noc(-c3ccc(C4=NCCN4)cc3)n2)c1	5.47
CC(C)c1noc(-c2ccc(C3=NCCN3)cc2)n1	22.5
c1ccc(OCc2noc(-c3ccc(C4=NCCN4)cc3)n2)cc1	> 100
c1ccc(-c2ccc(-c3noc(-c4ccc(C5=NCCN5)cc4)n3)cc2)cc1	> 100
c1ccc(-n2cc(C3=NCCN3)c(-c3cccs3)n2)cc1	> 100
Cc1nn(Cc2nc(-c3cccc(C4=NCCN4)c3)no2)c(=O)c2ccccc12	62.2
Clc1ccccc1-c1noc(-c2ccc(C3=NCCN3)cc2)n1	17.1
N#Cc1cccc(C2=NCCN2)c1	147
O=c1c2ccccc2cnn1Cc1noc(-c2ccc(C3=NCCN3)cc2)n1	> 100
Cc1nc(-c2ccc(C3=NCCN3)cc2)no1	41.1
CCOc1ccc(-c2n[nH]cc2C2=NCCN2)cc1	> 100
c1cc(-c2noc(C3CC3)n2)ccc1C1=NCCN1	7.37
CC(C)(C)c1ccc(-c2noc(-c3ccc(C4=NCCN4)cc3)n2)cc1	0.751
c1ccc(Oc2ccc(-c3noc(-c4ccc(C5=NCCN5)cc4)n3)cc2)cc1	2.77
COc1ccc(C2=NCCN2)cc1Cn1ccnc1C	> 100
c1cc(C2=NCCN2)cc(-c2noc(-c3cccs3)n2)c1	88.3
c1csc(-c2noc(-c3ccc(C4=NCCN4)cc3)n2)c1	1.57

SMILES	IC50 [µM]
c1ncn(Cc2ccc(-c3noc(-c4ccc(C5=NCCN5)cc4)n3)cc2)n1	24.6
Clc1ccc(-c2noc(-c3ccc(C4=NCCN4)cc3)n2)cc1Cl	1.11
Cn1ncc2c(c1=O)Oc1ccccc1C1=NCCN12	> 100
O=c1ccc(-c2ccccc2)nn1Cc1noc(-c2ccc(C3=NCCN3)cc2)n1	> 100
Cc1ccc(-c2noc(-c3ccc(C4=NCC(C)N4)cc3)n2)s1 (centres undefined)	24.7
N#Cc1ccc(C2=NCCN2c2ccc(C(F)(F)F)cn2)cc1	> 100
COc1ccc(-c2noc(-c3ccc(C4=NCCN4)cc3)n2)cc1OC	> 100
Cc1ccc(-c2nc(-c3ccc(C4=NCCN4)cc3)no2)cc1	2.31
FC(F)(F)c1cnc2c(c1)Oc1ccccc1C1=NCCN12	32
Cc1ccc(Cc2noc(-c3ccc(C4=NCCN4)cc3)n2)cc1	55.5
Clc1cccc(-c2nc(-c3cccc(C4=NCCN4)c3)no2)c1	1.39
Cn1ccnc1SCc1ccc(-c2noc(-c3ccc(C4=NCCN4)cc3)n2)cc1	12.4
c1ccc2c(c1)Oc1nccnc1N1CCN=C21	> 100
N#Cc1ccc(C2=NCCN2c2cnccn2)cc1	> 100
COc1cccc(-c2noc(-c3ccc(C4=NCCN4)cc3)n2)c1	12
CC1CN=C(c2ccc(-c3noc(-c4ccc(Cl)c(Cl)c4)n3)cc2)N1 (centres undefined)	14.7
